Measured values of several laboratories.
Protocols differ between the studies behind these lines.
Target: Aurora kinase C (AURKC, Homo sapiens, UniProt Q9UQB9)
One construct used (Q9UQB9 1-309): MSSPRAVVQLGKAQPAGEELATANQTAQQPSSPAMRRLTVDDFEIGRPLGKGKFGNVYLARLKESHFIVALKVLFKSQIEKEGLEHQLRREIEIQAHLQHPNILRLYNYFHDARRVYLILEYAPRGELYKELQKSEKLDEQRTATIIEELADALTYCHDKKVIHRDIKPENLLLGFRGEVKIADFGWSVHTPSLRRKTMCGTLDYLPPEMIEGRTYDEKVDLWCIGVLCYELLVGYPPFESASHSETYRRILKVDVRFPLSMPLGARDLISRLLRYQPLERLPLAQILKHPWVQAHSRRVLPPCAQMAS

SMILES | assay | setting | remaining binding [%]
O=C(Nc1c[nH]nc1C(=O)NC1CCNCC1)c1cc(F)cc(F)c1 | binding, competition with immobilised ligand | 1 µM | 84
COc1cccc(CNC(=O)c2nc3scc(COCc4ccc(C(=O)O)cc4)c3c(=O)[nH]2)c1 | cell-free assay, competition with immobilised ligand | 1 µM | 67.3
c1cnn2ncc(-c3ccnc(N4CCC45COC5)n3)c2c1 | binding | 1 µM | 96
FC(F)(F)Oc1cccc(-c2cnc3ccc(-c4ccncc4)nn23)c1 | cell-free assay, competition with immobilised ligand | 5 µM | 78
CN(C)c1nccc(-c2cnn3ncccc23)n1 | binding | 1 µM | 100
CNC(=O)[C@@H]1CC[C@@H](n2c(-c3ccc4cnccc4c3)nc3ccc(C(=O)NCc4cccc(C(N)=O)c4)cc32)C1 | binding, competition with immobilised ligand | 1 µM | 100
C=CC(=O)N1CCC(C(=O)NCC(=O)N2CCN(c3nc(-c4cnc(N)nc4C(F)F)nc(N4CCOCC4)n3)CC2)CC1 | binding, competition with immobilised ligand | 1 µM | 100
c1cncc(-c2cccc(Nc3nccc(NC4CCCCC4)n3)c2)c1 | binding, competition with immobilised ligand | 10 µM | 5.5
CO[C@@H](C)c1c(Nc2ccc([C@H](N(C)C(=O)C3CCS(=O)(=O)CC3)C(F)(F)F)cc2)cnc2cc(Cl)nn12 | cell-free assay, competition with immobilised ligand | 1 µM | 77
O=C(c1ccc(Nc2ncc(Cl)c(-c3cc4ccccc4s3)n2)cc1)N1CCC(N2CCCC2)CC1 | binding, competition with immobilised ligand | 1 µM | 1.8
CO[C@H]1CC[C@H](CNc2ccc(S(=O)(=O)NC(=O)c3ccc(N4CCN(CC5=C(c6ccc(Cl)cc6)CC(C)(C)CC5)CC4)cc3Oc3cnc4[nH]ccc4c3)cc2[N+](=O)[O-])CC1 | cell-free assay, competition with immobilised ligand | 1 µM | 87
CC1CCCN1c1nccc(-c2cnn3ncccc23)n1 (stereo not shown) | binding | 1 µM | 89
O=C(c1ccc(Nc2nccc(-c3cc4ccccc4s3)n2)cc1)N1CCC(N2CCCC2)CC1 | binding, competition with immobilised ligand | 1 µM | 30
O=C(N1CCS(=O)(=O)CC1)N1C[C@H](c2ccc(OC(F)(F)F)cc2)C[C@H](c2nc(C3CC3)no2)C1 | cell-free assay, competition with immobilised ligand | 1 µM | 99
COc1cnc(Nc2cccc(S(N)(=O)=O)c2)nc1N1CCN(c2ccccc2)CC1 | binding, competition with immobilised ligand | 1 µM | 84
O=C(O)[C@@H]1[C@@H](Cn2nnc3ccccc3c2=O)CC[C@H]1C(=O)c1ccc(OCCC2CCOCC2)cc1 | cell-free assay, competition with immobilised ligand | 1 µM | 100
N[C@H]1CCN(c2nccc(-c3cnn4ncccc34)n2)C1 | binding | 1 µM | 97
Cc1cnc(Nc2ccc(C(=O)N3CCC(N4CCCC4)CC3)cc2)nc1-c1cc2ccccc2s1 | binding, competition with immobilised ligand | 1 µM | 4.3
COc1ccnn2ncc(-c3ccnc(N(C)C)n3)c12 | binding | 1 µM | 100
COc1ccc2c(O[C@@H]3C[C@H]4C(=O)N[C@]5(C(=O)O)CC5/C=C\CCCCC[C@H](NC(=O)OC5CCCC5)C(=O)N4C3)cc(-c3csc(NC(=O)C(C)C)n3)nc2c1C (stereo partly shown) | cell-free assay, competition with immobilised ligand | 1 µM | 96
C[C@H]1CCN(c2nccc(-c3cnn4ncccc34)n2)C1 | binding | 1 µM | 95
CCN1CCN(Cc2ccc(C(=O)Nc3ccc(C)c(Oc4ccc5c(c4)CC(=O)N5)c3)cc2C(F)(F)F)CC1 | binding, competition with immobilised ligand | 1 µM | 91
